We go through 13 compounds from ChEMBL document CHEMBL1122076, “Synthesis of 2-(alkylamino)-5,6- and -6,7-dihydroxy-3,4-dihydroquinazolines and evaluation as potential dopamine agonists” (J Med Chem, 1982).

Activity calls are given as the source filed them. No cut-off for these calls is given here.

For the first data set, the system named is Canis familiaris. Put plainly: Evaluated for the percentage vasodilation in the renal artery produced by 3000 nmol administered intra-arterially. The format is functional, Canis lupus familiaris.
Conditions: not given
The gist of the method:
(§1)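 Anesthetized dogs fitted with an electromagnetic flow probe on the renal artery; a bent 25-gauge needle was inserted proximally into the artery for dosing. Phenoxybenzamine, 5 mg/kg ia, was infused first. A dopamine dose-response curve (11.75, 47, 188 nmol/dog) was run, then rising doses of test agent up to 3000 nmol were injected intra-arterially, each in 0.2 mL.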
`CCCN(CCC)C1=NCc2cc(O)c(O)cc2N1`: the Vasodilation is on record as 50%.

In the case of `CNC1=NCc2cc(O)c(O)cc2N1`, the Vasodilation was found to be 50%.

`NC1=NCc2cc(O)c(O)cc2N1` yielded a Vasodilation of 50%.

Test system in a further data set: not listed separately
Put plainly: Evaluated for the pKa value. The data set is classed as physicochemical.
Conditions: not given
The essentials: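 Hydrochloride salt titrated to determine the pKa of the ammonium ion. Values for related analogues were estimated by extrapolating the pKa values of the corresponding dimethyl ethers.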
As to `NCCc1ccc(O)c(O)c1` [DOPAMINE], the pKa was found to be 9.84.

Regarding `NC1CCc2cc(O)c(O)cc2C1` (stereo not given), the pKa was found to be 9.84.

On to `NC1=NCc2cc(O)c(O)cc2N1`, for which the pKa stood at 12.

As for `COc1cc2c(cc1OC)NC(N)=NC2`, the pKa was 11.1.

The compound `NC1CCc2c(ccc(O)c2O)C1` (stereo not given) gave a pKa of 9.84.

The subject of the next data set is Canis familiaris. The data set can be described thus: Evaluated for the percentage vasodilation in the renal artery produced by 3000 nmol administered intra-arterially; NA is No Antagonistic activity. The conditions noted are these: Canis lupus familiaris. The data set is classed as functional, organism-based. The gist of the method: as §1
In the case of `CNC1=NCc2c(ccc(O)c2O)N1`, the Vasodilation entry was “inactive”.

Regarding `CN(C)C1=NCc2cc(O)c(O)cc2N1`, the Vasodilation entry is “inactive”.

Consider `NC1=NCc2c(ccc(O)c2O)N1`, for which the Vasodilation result was “inactive”.

As for `CCCN(CCC)C1=NCc2c(ccc(O)c2O)N1`, the Vasodilation result was “inactive”.

On to `CN(C)C1CCc2c(ccc(O)c2O)C1` (stereo not given), for which the Vasodilation result is “inactive”.

As to `CN(C)C1=NCc2c(ccc(O)c2O)N1`, the Vasodilation result is “inactive”.

Take `NC1CCc2c(ccc(O)c2O)C1` (stereo not given): the Vasodilation entry is “inactive”.
